Data set [1] concerns the target Epidermal growth factor receptor (Homo sapiens) (UniProt P00533). Put plainly: Inhibition of EGFR phosphorylation in […]-stimulated human A549 cells pretreated at 20 nM by Western blot analysis. In kind it is cell-based. The method in brief:
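A549 cells serum-starved 24 h, pretreated with 20 nM for 2 h, then stimulated with EGF (10 ng/mL) for 10 min. EGFR, Akt and ERK phosphorylation and levels assessed by Western blot.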
Background: A western blot detects proteins with antibodies after separation by electrophoresis.

The subject of data set [2] is A549. As to the kind of experiment: Cell cycle arrest in human A549 cells assessed as accumulation at S phase at 20 nM after 24 hrs by propidium iodide staining-based flow cytometric analysis (reference value: 31.6 %). In kind it is functional. Background: A flow cytometer gives signals particle by particle.
The subject of data set [3] is A549. As to the kind of experiment: Antitumor activity against human A549 cells xenografted in BALB/c mouse assessed as inhibition of tumor growth at 0.2 mg/kg, po once daily for 14 days measured for 27 days relative to control. In kind it is functional, organism-based. Set-up: dose 0.2 mg/kg. In outline:
(§1)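 Female nu/nu nude mice given 3 × 10^6 A549 cells sc into the right flank, in 200 μL medium. At ~100 mm3, randomized into groups of five. Dosed orally once daily for 14 days in 100 μL ethanol–Tween 80–water (1:1:98), vehicle as control. Tumor volume measured by caliper every 2–3 days; body weight monitored.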
Background: A xenograft is tissue or cells of one species grown in another, often human tumour cells in immunodeficient mice.

Data set [4] deals with A549. Put plainly: Cell cycle arrest in human A549 cells assessed as accumulation at Sub-G1 phase at 20 nM after 24 hrs by propidium iodide staining-based flow cytometric analysis (reference value: 0.2 %). In kind it is functional.
For data set [5], the system named is A549. As to the kind of experiment: Antiproliferative activity against human A549 cells assessed as growth inhibition incubated for 24 hrs measured 24 hrs after compound washout by SRB assay. In kind it is functional, cell-based. In outline: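 A549 cells exposed to a range of concentrations for 24 h, washed with PBS and kept in drug-free medium for 24 h. Compared with continuous 24 h and 48 h exposure. Viability read by SRB. Means ± SE of triplicate tests.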

In data set [6] the test system is A549. Put plainly: Downregulation of CDK2 expression in human A549 cells at G1 phase at 5 to 100 nM after 24 to 48 hrs by Western blot analysis. In kind it is functional, cell-based. In outline: (§2)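 A549 cells treated with a range of concentrations for 24 or 48 h. Lysates run on 6–15% SDS-PAGE and blotted to PVDF, blocked in 5% milk/PBST. Primary antibodies overnight at 4 °C, secondary 2 h at room temperature, ECL detection. Representative of three independent experiments.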

In data set [7] the test system is A549. Put plainly: Cell cycle arrest in human A549 cells assessed as accumulation at G0/G1 phase at 20 nM after 48 hrs by propidium iodide staining-based flow cytometric analysis (reference value: 49.6 %). In kind it is functional.
Data set [8] concerns A549. Put plainly: Cell cycle arrest in human A549 cells assessed as accumulation at G2/M phase at 5 nM after 24 hrs by propidium iodide staining-based flow cytometric analysis (reference value: 18.9 %). In kind it is functional.
The target of data set [9] is 3-phosphoinositide-dependent protein kinase 1 (Homo sapiens) (UniProt O15530). Put plainly: Inhibition of PDK1 phosphorylation in human A549 cells after 24 hrs by Western blot analysis. In kind it is cell-based. The method in brief:
(§3)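 A549 cells (RPMI 1640, 10% FBS, 37 °C, 5% CO2) exposed to the compound at various concentrations for 24 or 48 h. Lysates run on 6–15% SDS-PAGE, transferred to PVDF, probed with primary antibodies overnight at 4 °C, and detected by ECL. Blots shown are representative of three independent experiments.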

Data set [10] has as its system NCI-H292. As to the kind of experiment: Antiproliferative activity against gefitinib resistant human NCI-H292 cells after 3 days by SRB assay. In kind it is functional, cell-based. The following applies: NCI-H292, 72 h.
The target of data set [11] is Hepatocyte growth factor receptor (Homo sapiens) (UniProt P08581). Put plainly: Inhibition of c-Met-mediated FKHRL1 phosphorylation in HGF-stimulated human A549 cells pretreated at 5 to 100 nM by Western blot analysis. In kind it is cell-based. The method in brief: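 A549 cells pretreated for 2 h with the compound at 5, 20 or 100 nM, then stimulated with HGF (50 ng/mL) for 10 min. c-Met and its downstream signalling proteins read by Western blot (SDS-PAGE, PVDF transfer, ECL detection).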

In the next data set the test system is Mus musculus. Put plainly: Toxicity in BALB/c mouse xenografted with human A549 cells in assessed as body weight at 0.5 mg/kg, po once daily for 14 days measured for 27 days relative to control. The following applies: in vivo, 648 h. The arrangement: dose 0.5 mg/kg, route oral. In kind it is organism-based. In outline:
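Female nu/nu mice were injected sc in the right flank with 3 × 10^6 A549 cells. At about 100 mm3 tumour volume, mice were randomised into groups of five. Compound was given orally at 0.2 or 0.5 mg/kg once daily for 14 days in ethanol/Tween 80/H2O (1:1:98). Body weight and overt toxicity were monitored against vehicle controls.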

Data set [12] deals with A549. As to the kind of experiment: Inhibition of Akt-signaling in human A549 cells at 5 to 40 nM after 24 hrs by Western blot analysis. In kind it is cell-based. The method in brief:
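A549 cells exposed for 24 or 48 h to a range of concentrations. Akt/mTOR pathway proteins in lysates assessed by Western blot (SDS-PAGE, PVDF, ECL detection).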

In another data set the test system is SK-MES-1. As to the kind of experiment: Antiproliferative activity against human SK-MES cells after 3 days by SRB assay. In kind it is functional, cell-based. The following applies: SK-MES-1, 72 h. In outline:
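Cells seeded at 5 × 10^4 cells/mL and exposed to a range of concentrations for 3 days. Fixed with 10% TCA, then SRB stain read. Growth expressed as % of solvent-treated control. IC50 obtained by nonlinear regression of percent survival versus concentration.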

Data set [13] has as its system A549. As to the kind of experiment: Antitumor activity against human A549 cells xenografted in BALB/c mouse assessed as inhibition of tumor growth at 0.5 mg/kg, po once daily for 14 days measured for 27 days relative to control. In kind it is functional. The settings on record: read-out: GI. In outline:
as §1

In data set [14] the test system is A549. As to the kind of experiment: Downregulation of CDC2 expression in human A549 cells at G2/M phase at 5 to 100 nM after 24 to 48 hrs by Western blot analysis. In kind it is functional, cell-based. The method in brief:
as §2

The subject of a further data set is NCI-H1993. As to the kind of experiment: Antiproliferative activity against gefitinib resistant human NCI-H1993 cells after 3 days by SRB assay. In kind it is functional, cell-based. The settings on record: NCI-H1993, 72 h.
The subject of data set [15] is A549. Put plainly: Cell cycle arrest in human A549 cells assessed as accumulation at S phase at 5 nM after 24 hrs by propidium iodide staining-based flow cytometric analysis (reference value: 31.6 %). In kind it is functional.
Data set [16] relates to A549. Put plainly: Cell cycle arrest in human A549 cells assessed as accumulation at Sub-G1 phase at 5 nM after 48 hrs by propidium iodide staining-based flow cytometric analysis (reference value: 0.2 %). In kind it is functional.
In data set [17] the test system is A549. Put plainly: Cell cycle arrest in human A549 cells assessed as accumulation at G0/G1 phase at 100 nM after 24 hrs by propidium iodide staining-based flow cytometric analysis (reference value: 49.6 %). In kind it is functional.
Data set [18] has as its target Serine/threonine-protein kinase mTOR (Homo sapiens) (UniProt P42345). Put plainly: Inhibition of MTOR-mediated 4EBP1 phosphorylation in human A549 cells at 20 nM after 24 to 48 hrs by Western blot analysis. In kind it is cell-based. In outline: as §3
Data set [19] deals with Mitogen-activated protein kinase; ERK1/ERK2 (Homo sapiens) (UniProt P27361+P28482). Put plainly: Inhibition of ERK1/2 in human A549 cells at 5 to 40 nM after 24 hrs by Western blot analysis. In kind it is cell-based. The method in brief: as §3
Data set [20] relates to A549. As to the kind of experiment: Cell cycle arrest in human A549 cells assessed as accumulation at Sub-G1 phase at 5 nM after 24 hrs by propidium iodide staining-based flow cytometric analysis (reference value: 0.2 %). In kind it is functional.
Data set [21] concerns NCI-H292. As to the kind of experiment: Antiproliferative activity against human NCI-H292 cells after 3 days by SRB assay. In kind it is functional, cell-based. The following applies: NCI-H292, 72 h.

Each structure is given as a SMILES string. The source made the active and inactive calls. The rule behind the calls is not given here.

Epidermal growth factor receptor (Homo sapiens), sequence (P00533 whole entry): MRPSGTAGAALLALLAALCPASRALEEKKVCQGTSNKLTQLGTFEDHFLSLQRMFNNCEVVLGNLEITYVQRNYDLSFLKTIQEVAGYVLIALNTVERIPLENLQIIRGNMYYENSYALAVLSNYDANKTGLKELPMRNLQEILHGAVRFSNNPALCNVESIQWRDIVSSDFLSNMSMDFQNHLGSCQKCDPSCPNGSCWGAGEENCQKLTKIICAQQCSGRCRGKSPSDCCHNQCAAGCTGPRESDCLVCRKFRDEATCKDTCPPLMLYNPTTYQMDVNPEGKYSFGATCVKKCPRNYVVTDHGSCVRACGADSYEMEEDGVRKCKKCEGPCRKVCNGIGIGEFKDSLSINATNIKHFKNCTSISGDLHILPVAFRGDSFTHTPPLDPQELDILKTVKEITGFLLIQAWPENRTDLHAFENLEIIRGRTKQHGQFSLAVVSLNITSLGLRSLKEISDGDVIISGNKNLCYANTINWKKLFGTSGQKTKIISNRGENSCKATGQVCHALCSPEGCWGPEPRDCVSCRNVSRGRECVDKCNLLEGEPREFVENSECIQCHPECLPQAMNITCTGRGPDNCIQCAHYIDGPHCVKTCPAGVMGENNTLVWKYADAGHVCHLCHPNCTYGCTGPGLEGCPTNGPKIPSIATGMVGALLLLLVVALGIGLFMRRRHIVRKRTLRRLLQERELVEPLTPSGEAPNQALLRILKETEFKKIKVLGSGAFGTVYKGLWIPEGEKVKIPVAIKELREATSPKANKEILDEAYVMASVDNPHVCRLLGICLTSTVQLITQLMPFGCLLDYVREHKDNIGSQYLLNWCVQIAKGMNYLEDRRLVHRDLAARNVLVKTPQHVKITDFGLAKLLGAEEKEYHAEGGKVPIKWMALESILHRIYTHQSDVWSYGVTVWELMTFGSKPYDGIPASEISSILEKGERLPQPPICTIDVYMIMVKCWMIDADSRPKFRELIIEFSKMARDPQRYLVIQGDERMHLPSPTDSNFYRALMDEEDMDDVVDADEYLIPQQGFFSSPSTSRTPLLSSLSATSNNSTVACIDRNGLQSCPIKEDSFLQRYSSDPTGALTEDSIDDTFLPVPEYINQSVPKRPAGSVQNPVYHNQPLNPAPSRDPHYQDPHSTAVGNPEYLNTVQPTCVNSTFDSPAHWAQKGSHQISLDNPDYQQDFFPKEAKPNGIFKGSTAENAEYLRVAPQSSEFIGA
3-phosphoinositide-dependent protein kinase 1 (Homo sapiens), sequence (O15530 whole entry): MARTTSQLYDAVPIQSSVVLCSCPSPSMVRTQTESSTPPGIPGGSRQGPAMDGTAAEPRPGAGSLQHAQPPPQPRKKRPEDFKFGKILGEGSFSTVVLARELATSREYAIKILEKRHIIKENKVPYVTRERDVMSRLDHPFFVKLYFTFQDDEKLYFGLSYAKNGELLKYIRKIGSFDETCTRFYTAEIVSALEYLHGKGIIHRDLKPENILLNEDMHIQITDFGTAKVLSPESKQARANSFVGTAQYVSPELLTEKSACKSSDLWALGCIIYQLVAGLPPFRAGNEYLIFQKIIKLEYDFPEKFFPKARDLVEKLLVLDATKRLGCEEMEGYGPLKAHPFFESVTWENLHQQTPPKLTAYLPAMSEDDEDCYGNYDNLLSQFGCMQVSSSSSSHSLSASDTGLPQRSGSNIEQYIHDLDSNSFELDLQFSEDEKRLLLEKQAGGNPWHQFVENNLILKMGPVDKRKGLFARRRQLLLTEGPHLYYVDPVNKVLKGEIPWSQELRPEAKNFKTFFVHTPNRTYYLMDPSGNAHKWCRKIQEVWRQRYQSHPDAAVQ
Hepatocyte growth factor receptor (Homo sapiens), sequence (P08581 whole entry): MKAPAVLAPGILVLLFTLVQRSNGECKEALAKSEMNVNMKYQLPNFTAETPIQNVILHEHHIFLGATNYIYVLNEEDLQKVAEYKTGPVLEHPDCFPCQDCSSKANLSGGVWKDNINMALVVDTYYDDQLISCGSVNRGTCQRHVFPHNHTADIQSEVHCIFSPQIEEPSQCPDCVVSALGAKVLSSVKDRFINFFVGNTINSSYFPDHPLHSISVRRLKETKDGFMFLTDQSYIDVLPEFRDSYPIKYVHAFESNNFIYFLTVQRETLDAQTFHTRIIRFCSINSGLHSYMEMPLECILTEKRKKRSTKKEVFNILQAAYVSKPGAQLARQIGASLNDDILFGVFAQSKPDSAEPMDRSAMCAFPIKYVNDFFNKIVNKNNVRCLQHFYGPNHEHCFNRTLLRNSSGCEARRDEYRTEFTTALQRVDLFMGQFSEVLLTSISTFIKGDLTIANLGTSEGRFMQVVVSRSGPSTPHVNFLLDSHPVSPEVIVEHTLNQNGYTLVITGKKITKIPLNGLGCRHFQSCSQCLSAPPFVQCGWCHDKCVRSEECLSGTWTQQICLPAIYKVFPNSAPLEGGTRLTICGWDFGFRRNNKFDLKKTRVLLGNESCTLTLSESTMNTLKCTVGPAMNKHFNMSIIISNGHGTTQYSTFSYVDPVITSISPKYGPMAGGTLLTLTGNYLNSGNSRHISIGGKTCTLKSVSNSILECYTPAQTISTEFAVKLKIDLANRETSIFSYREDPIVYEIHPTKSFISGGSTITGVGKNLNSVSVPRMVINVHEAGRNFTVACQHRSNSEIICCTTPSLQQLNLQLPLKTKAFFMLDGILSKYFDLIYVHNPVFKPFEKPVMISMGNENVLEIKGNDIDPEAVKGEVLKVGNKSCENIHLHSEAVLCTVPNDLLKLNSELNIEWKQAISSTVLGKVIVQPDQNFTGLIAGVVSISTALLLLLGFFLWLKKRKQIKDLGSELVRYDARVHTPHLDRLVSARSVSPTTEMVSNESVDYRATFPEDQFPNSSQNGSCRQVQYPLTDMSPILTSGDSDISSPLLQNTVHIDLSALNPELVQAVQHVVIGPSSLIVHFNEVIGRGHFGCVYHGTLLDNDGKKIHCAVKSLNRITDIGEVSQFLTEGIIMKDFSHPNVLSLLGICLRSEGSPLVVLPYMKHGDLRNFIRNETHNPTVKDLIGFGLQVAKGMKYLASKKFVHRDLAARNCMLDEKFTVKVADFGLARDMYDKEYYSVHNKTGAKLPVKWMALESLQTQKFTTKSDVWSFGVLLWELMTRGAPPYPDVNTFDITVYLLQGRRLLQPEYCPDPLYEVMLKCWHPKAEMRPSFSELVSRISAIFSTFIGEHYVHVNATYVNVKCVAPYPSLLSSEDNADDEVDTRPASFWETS
Mitogen-activated protein kinase; ERK1/ERK2 (Homo sapiens), sequence (P27361 whole entry, looked up): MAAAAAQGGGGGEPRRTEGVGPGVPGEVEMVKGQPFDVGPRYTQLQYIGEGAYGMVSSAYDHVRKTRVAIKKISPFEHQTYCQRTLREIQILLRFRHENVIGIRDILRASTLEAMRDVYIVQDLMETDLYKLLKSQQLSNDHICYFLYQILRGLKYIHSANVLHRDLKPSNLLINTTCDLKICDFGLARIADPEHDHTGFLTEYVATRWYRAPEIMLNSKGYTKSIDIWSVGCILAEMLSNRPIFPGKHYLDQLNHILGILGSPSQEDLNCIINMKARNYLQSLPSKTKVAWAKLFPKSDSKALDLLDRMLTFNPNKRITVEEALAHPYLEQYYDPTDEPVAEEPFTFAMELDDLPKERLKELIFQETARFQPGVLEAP
Mitogen-activated protein kinase; ERK1/ERK2 (Homo sapiens), sequence (P28482 whole entry, looked up): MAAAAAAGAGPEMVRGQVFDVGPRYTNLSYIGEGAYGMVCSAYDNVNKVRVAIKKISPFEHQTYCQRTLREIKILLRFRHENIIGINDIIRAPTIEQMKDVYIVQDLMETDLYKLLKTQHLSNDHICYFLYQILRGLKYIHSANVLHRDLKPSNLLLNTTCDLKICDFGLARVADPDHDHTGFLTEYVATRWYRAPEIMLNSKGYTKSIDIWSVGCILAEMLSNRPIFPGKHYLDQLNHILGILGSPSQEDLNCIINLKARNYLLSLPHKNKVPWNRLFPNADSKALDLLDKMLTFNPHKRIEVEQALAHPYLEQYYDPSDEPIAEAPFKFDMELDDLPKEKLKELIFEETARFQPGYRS

In general, IC50 refers to the concentration that gives 50% inhibition. Read a low IC50 as greater potency in that assay. For the molecule `C=C(C)[C@@]12O[C@@]3(/C=C/C=C/CCCCC)O[C@@H]1[C@@H]1[C@@H]4O[C@]4(CO)[C@@H](O)[C@]4(O)C(=O)C(C)=C[C@H]4[C@@]1(O3)[C@H](C)[C@H]2OC(C)=O` [YUANHUADINE], the inhibition result (in data set [1]; in data set [11]; in the data set on A549 [12]; in data set [18]; in data set [19]) was “Active” in each case. For the same molecule, the Activity in the data set on A549 [2] is recorded as 7.3%; in the data set with A549 [4], 1.8%; with A549 [7] it was 62.2%; with A549 [8] it was 27.5%; with Mus musculus, “Non-toxic”; in the data set with A549 [15], 5.5%. Further, the figures for the Activity with A549 [16], in the data set on A549 [17] and in the data set with A549 [20] were 7.5%, 65.3% and 2%, respectively. For the same molecule, the “growth inhibition (GI)” value in the data set with A549 [3] and in the data set with A549 [5] was “Active” each time. Moreover, the outcome with A549 [6] and in the data set on A549 [14] was Active. Further, in data set [9], the inhibition entry was “Dose-dependent effect”. The IC50 is less than 1 pM in the data set with NCI-H292 [10], less than 1 pM with SK-MES-1, 4100 pM in the data set on NCI-H1993 and less than 1 pM with NCI-H292 [21]. Also, in the data set on A549 [13], the inhibition in vivo at 0.5 mg/kg is 50%.

(Values after ChEMBL document CHEMBL1909581, “Growth inhibition of human lung cancer cells via down-regulation of epidermal growth factor receptor signaling by yuanhuadine, a daphnane diterpene from Daphne genkwa” (J Nat Prod, 2011).)
